Columns and labels:
[1] = target: T1, S-adenosylmethionine synthase isoform type-2 (Rattus norvegicus, UniProt P18298); test: Inhibitory constant against rat kidney Methionine adenosyltransferase II
Outline: (§1)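 MAT-II from rat kidney extract, taken through DEAE chromatography and diluted 10-fold daily. Duplicate 30-min incubations at 37 °C in 150 mM KCl–15 mM MgCl2–5 mM DTT–50 mM Tris-HCl pH 8.2 with 60 μM [14C]methionine. Mg-complexed inhibitor used at two levels (1-5 × Ki) against six to eight Mg-ATP levels (0.5-4.0 × KM). Product counted on phosphocellulose disks.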

[2] = target: T2, S-adenosylmethionine synthetase (MAT 1 and MAT 2) (Rattus norvegicus, UniProt P13444+P18298); test: […] rat Methionine adenosyltransferase was reported; format: protein assay
Outline: (§2)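 MAT-T partly purified from rat Novikoff hepatoma cells grown intraperitoneally in rats: cytosol extract, DEAE-cellulose, stored at -20 °C, diluted 10-fold for use. Assay run in duplicate, 37 °C for 30 min, in 150 mM KCl–15 mM MgCl2–5 mM DTT–50 mM Tris-HCl pH 8.2 with 60 μM [14C]methionine. Inhibitors given as 1:1 Mg complexes at two levels of 1-5 × Ki, with six to eight Mg-ATP levels (0.5-4.0 × KM).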

[3] = target: T2, S-adenosylmethionine synthetase (MAT 1 and MAT 2); test: Competitive inhibition of rat methionine adenosyltransferase, activity expressed as Ki; format: protein assay; outline: as §2
[4] = target: T3, S-adenosylmethionine synthase isoform type-1 (Rattus norvegicus, UniProt P13444); test: Inhibitory constant against rat liver Methionine adenosyltransferase I, activity expressed as Ki
Outline: (§3)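 Rat liver MAT-I, prepared free of MAT-II and MAT-III and diluted 5-fold. Duplicate assays at 37 °C, 30 min, in 150 mM KCl–7.5 mM MgSO4–2 mM DTT–50 mM HEPES pH 7.5 with 380 μM [14C]methionine. Two inhibitor levels (1:1 Mg complexes, 1-5 × Ki) run against six to eight Mg-ATP levels spanning 0.5-4.0 × KM. Ki taken from kinetic plots.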

[5] = target: T1, S-adenosylmethionine synthase isoform type-2; test: Inhibitory constant against rat kidney Methionine adenosyltransferase II, activity expressed as Ki; outline: as §1
[6] = target: T3, S-adenosylmethionine synthase isoform type-1; test: Inhibitory constant against rat liver Methionine adenosyltransferase I; outline: as §3
[7] = target: T2, S-adenosylmethionine synthetase (MAT 1 and MAT 2); test: Inhibitory constant against rat methionine adenosyltransferase was reported; format: protein assay; outline: as §2

T1 sequence (P18298 whole entry, canonical isoform): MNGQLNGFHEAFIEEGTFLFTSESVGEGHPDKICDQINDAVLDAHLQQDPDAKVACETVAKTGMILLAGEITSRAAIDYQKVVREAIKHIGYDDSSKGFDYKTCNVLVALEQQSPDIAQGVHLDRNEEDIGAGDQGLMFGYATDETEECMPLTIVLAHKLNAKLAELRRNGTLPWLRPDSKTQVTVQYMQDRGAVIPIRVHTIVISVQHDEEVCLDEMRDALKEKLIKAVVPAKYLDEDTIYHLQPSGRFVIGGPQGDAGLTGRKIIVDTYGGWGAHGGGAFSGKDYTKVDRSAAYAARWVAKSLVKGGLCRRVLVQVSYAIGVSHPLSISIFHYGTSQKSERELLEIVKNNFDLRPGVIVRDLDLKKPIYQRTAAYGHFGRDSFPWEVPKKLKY
T3 sequence (P13444 whole entry, canonical isoform): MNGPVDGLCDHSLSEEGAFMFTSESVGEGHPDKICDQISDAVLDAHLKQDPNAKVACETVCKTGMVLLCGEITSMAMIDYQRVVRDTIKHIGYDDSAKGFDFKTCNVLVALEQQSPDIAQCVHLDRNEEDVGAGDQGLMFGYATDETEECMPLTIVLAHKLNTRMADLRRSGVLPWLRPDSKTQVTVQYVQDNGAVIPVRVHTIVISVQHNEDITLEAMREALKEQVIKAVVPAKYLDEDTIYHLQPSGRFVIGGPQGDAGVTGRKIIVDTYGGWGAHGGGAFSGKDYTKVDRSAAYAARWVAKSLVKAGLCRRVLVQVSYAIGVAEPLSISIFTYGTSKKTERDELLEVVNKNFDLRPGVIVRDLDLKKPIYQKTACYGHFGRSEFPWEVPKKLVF

| SMILES | Ki [1] [µM] | Ki [3] [µM] | Ki [5] [µM] | Ki [2] [µM] | other results |
| --- | --- | --- | --- | --- | --- |
| Nc1ncnc2c1ncn2[C@@H]1O[C@H](COP(=O)(O)OP(=O)(O)NP(=O)(O)O)[C@@H](O)[C@H]1O | 5.5 | – | – | 4 | – |
| CSc1nc2c(N)ncnc2n1[C@@H]1O[C@H](COP(=O)(O)OP(=O)(O)OP(=O)(O)O)[C@@H](O)[C@H]1O | – | – | – | 530 | – |
| CSc1nc(N)c2ncn([C@@H]3O[C@H](COP(=O)(O)OP(=O)(O)OP(=O)(O)O)[C@@H](O)[C@H]3O)c2n1 | 600 | – | – | 110 | – |
| Nc1ncnc2c1nc(SCCC(N)C(=O)O)n2C1O[C@H](COP(=O)(O)OP(=O)(O)OP(=O)(O)O)[C@@H](O)[C@H]1O (stereo not given in full) | 520 | – | – | – | Ki [6]: 3300 µM |
| Nc1ncnc2c1ncn2[C@@H]1O[C@H](COP(=O)(O)CP(=O)(O)OP(=O)(O)O)[C@@H](O)[C@H]1O [DIPHOSPHOMETHYLPHOSPHONIC ACID ADENOSYL ESTER] | 300 | – | – | 340 | – |

Further lines, with some results ahead:

| Ki [1] [µM] | Ki [3] [µM] | Ki [5] [µM] | SMILES | Ki [2] [µM] | other results |
| --- | --- | --- | --- | --- | --- |
| – | 80 | 190 | CC(OP(=O)(O)OP(=O)(O)OP(=O)(O)O)[C@H]1O[C@@H](n2cnc3c(N)ncnc32)[C@H](O)[C@@H]1O (stereo not given in full) | – | Ki [4]: 9 µM |
| – | 37 | 48 | CCCC(OP(=O)(O)OP(=O)(O)OP(=O)(O)O)[C@H]1O[C@@H](n2cnc3c(N)ncnc32)[C@H](O)[C@@H]1O (stereo not given in full) | – | – |
| – | 170 | 140 | CO[C@@H]1[C@H](O)[C@@H](COP(=O)(O)OP(=O)(O)OP(=O)(O)O)O[C@H]1n1cnc2c(N)ncnc21 | – | – |
| – | 180 | 170 | CO[C@H]1[C@@H](O)[C@H](n2cnc3c(N)ncnc32)O[C@@H]1COP(=O)(O)OP(=O)(O)OP(=O)(O)O | – | – |
| 530 | – | – | CCCCNc1ncnc2c1ncn2C1O[C@H](COP(=O)(O)OP(=O)(O)OP(=O)(O)O)[C@@H](O)[C@H]1O (stereo not given in full) | – | Ki [7]: 210 µM |

— ChEMBL document CHEMBL1123521, “Isozyme-specific enzyme inhibitors. 10. Adenosine 5'-triphosphate derivatives as substrates or inhibitors of methionine adenosyltransferases of rat normal and hepatoma tissues” (J Med Chem, 1986)
